Screening results as filed in PubChem.
Shown are actives, neighbours in structure and some others; about 1.5% of the full set was active somewhere.
APJ ag = APJ receptor agonism; 330,000 tested, 0.11% active; P35414; activation, % at 20 µM; AID 2520; CHO-K1 APJ PathHunter beta-arrestin, luminescence; 0% DMSO wells, 100% apelin;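 active = activation more than six SD over the plate average, tested at 20 µM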
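system = engineered CHO-K1 APJ arrestin reporter cells | input = 1000 cells per well | timing = overnight seeding, 90 min compound at 25 °C, 1 h detection | measured by = enzyme-fragment complementation luminescence | read-out = beta-arrestin recruitment to APJ as agonist activity, luminescent signal | control set = negative DMSO alone, positive Apelin-13 at 10 nM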
APJ antagonist = APJ receptor antagonism; 330,000 tested, 0.32% active; CHO-K1 APJ beta-arrestin complementation, luminescence; inhibition, % at 20 µM; P35414;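 active = inhibition above about 40% at 20 µM, limit read from the data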;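 also: cells challenged with 10 nM apelin-13 agonist together with compound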
CXCR6 inh = CXCR6 (human) receptor inhibition | O00574 | CHO-K1 PathHunter CXCR6 beta-arrestin, luminescence | inhibition, % at 20 µM | 360,000 tested, 0.36% active; in the data active = inhibition above about 34%, passing the limit was not always enough;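 also: antagonist mode with CXCL16 agonist at 10 nM final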
EBI2 antag = antagonists of human EBI2 receptor. EBI2 beta-arrestin recruitment, luminescence, 7a,25-OHC stimulated. inhibition, % at 5 µM. AID 651636. 360,000 tested, 0.81% active; in the data active = inhibition above about 38%;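 also: enzyme fragment complementation signal reports receptor beta-arrestin coupling in cells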
CCR6 antagonist = antagonists of human CCR6 receptor. P51684. inhibition, % at 20 µM. 340,000 tested, 0.49% active. CHO-K1 CCR6 PathHunter beta-arrestin, luminescence, CCL20-stimulated;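 active = compounds whose inhibition of the agonist-driven luminescence signal at 20 µM reaches about 50%, limit read from the data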;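 also: cells stimulated with CCL20 at 14 nM final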
Target sequence (P51684 whole entry, looked up): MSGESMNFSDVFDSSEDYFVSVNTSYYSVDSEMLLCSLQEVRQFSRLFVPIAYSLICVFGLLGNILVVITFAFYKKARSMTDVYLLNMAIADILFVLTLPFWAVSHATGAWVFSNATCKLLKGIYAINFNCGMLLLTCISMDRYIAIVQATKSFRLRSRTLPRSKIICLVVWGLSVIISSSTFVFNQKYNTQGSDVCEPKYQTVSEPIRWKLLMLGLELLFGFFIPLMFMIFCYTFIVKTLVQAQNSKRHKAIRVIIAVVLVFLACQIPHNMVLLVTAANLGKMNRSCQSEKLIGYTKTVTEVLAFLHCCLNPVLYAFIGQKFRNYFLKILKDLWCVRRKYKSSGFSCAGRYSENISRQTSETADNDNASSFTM
APJ antag confirm = confirmation of human APJ apelin receptor antagonists | shares compounds with APJ antagonist | APJ beta-arrestin recruitment, luminescence, antagonist mode | inhibition, % at 20 µM | 950 tested, 66% active | AID 2766; in the data active = inhibition above about 50%
CXCR6 confirm = CXCR6 antagonism confirmation, single concentration. shares compounds with CXCR6 inh. CHO-K1 CXCR6 PathHunter beta-arrestin, luminescence. inhibition, % at 20 µM. 700 tested, 65% active;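 active = mean inhibition over four retests above 40%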;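 also: receptor stimulated with 10 nM CXCL16 agonist; beta-galactosidase fragment complementation upon beta-arrestin recruitment to receptor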
EBI2 antag conf = EBI2 (human) antagonism, single concentration confirmation. shares compounds with EBI2 antag. EBI2 beta-arrestin luminescence, 7a,25-OHC antagonism. inhibition, % at 5 µM. 2,400 tested, 29% active;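 active = inhibition of at least 50%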
EBI2 agonist = counter-screen for EBI2 antagonists: EBI2 agonist activity | shares compounds with EBI2 antag | EBI2-expressing cells, agonist mode, luminescence, 60 min; 0% vehicle, 100% 7α,25-dihydroxycholesterol control | activation, % at 5 µM | 2,400 tested, under 10 active;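 active = activation of at least 50%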
bGal counter = inhibits E. coli beta-galactosidase, counter-screen for EBI2 antagonists. shares compounds with EBI2 antag. 2,400 tested, 1% active. inhibition, % at 5 µM. purified beta-galactosidase, luminescent Galacton Star, 15 min;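 active = replicate-average signal at least 3 plate SD below neutral wells, shown as high inhibition, flagging enzyme-inhibiting false positives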;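 also: higher means stronger loss of beta-gal luminescence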
Of the large screens only hits and unclear results are named; the others gave an inactive call (follow-up assays come after a bar, where shown).

CN1c2ccccc2C2(C)CCCC3=Cc4cccc([N+](=O)[O-])c4OC312 (configuration not stated)	EBI2 antag 41 | EBI2 antag conf inactive | EBI2 agonist inactive | bGal counter inactive
Cc1ccc2c(c1)C(=O)C(=O)N2c1ccc(C(F)(F)F)cc1	none
O=C1C(Cc2ccccc2)Nc2ncnc(N3CCN(c4ccccc4)CC3)c2N1Cc1ccc(Cl)cc1 (configuration not stated)	APJ antagonist 65, CXCR6 inh 68, EBI2 antag 65, CCR6 antagonist 78 | APJ antag confirm 104 | CXCR6 confirm 70 | EBI2 antag conf 71 | EBI2 agonist inactive | bGal counter 39
O=C(NNC(=S)Nc1ccc(Cl)cc1Cl)c1ccc(N2CCOCC2)c([N+](=O)[O-])c1	APJ antagonist 40.4 | APJ antag confirm 62.4
Cc1cc(NCCCN2CCOCC2)n2ncc(-c3ccc(Cl)cc3)c2n1	none
Nc1ccccc1N=Nc1ccccc1N	none
CN(CCOc1ccc(Cl)cc1)C(=O)C1CCN(C(=O)c2ccc(F)cc2)CC1	none
C/C(=N/NC(=O)c1ccc(C(C)(C)C)cc1)c1ccccn1	APJ antagonist 69, CXCR6 inh 77, EBI2 antag 74, CCR6 antagonist 94 | APJ antag confirm 88 | CXCR6 confirm 82 | EBI2 antag conf 87 | EBI2 agonist inactive | bGal counter inactive
CCCCn1c(NC(=O)c2ccc(Br)o2)c(S(=O)(=O)c2ccccc2)c2nc3ccccc3nc21	APJ antagonist 54.6 | APJ antag confirm inactive
O=C/C(=C\Nc1ccc(Cl)cn1)c1nc2cc(Cl)ccc2o1	none
CC(=O)N/N=C(\N)c1nonc1N	none
CCCCNc1c(-c2ccc(SC(C)CC)c(OC)c2)nc2ccc(Cl)cn12 (configuration not stated)	none
CCCOc1cc(C)c(S(=O)(=O)NCc2cccs2)cc1C	none
CSc1ccccc1NC(=O)C1=COCCO1	none
Cc1ccc(OCCN2C(=O)c3ccccc3C2=O)c([N+](=O)[O-])c1	APJ antagonist 48, CXCR6 inh 53, EBI2 antag 62 | APJ antag confirm 66 | CXCR6 confirm 58 | EBI2 antag conf 52 | EBI2 agonist inactive | bGal counter inactive
COc1ccc(C)c(-n2c(=O)n(Cc3ccccc3)c(=O)c3[nH]cnc32)c1	APJ antagonist 69, CXCR6 inh 69, CCR6 antagonist 81 | APJ antag confirm 117 | CXCR6 confirm 70
O=C(Nc1cccc(Cl)c1)c1ccc(S(=O)(=O)NCC2CCCO2)cc1 (configuration not stated)	none
O=C(NNC(=S)Nc1ccccc1)c1ccncc1	none
CCc1ccc(C(=O)NNc2ccc(C)c(Cl)c2)cc1	APJ antagonist 53, EBI2 antag 46 | APJ antag confirm 80 | EBI2 antag conf inactive | EBI2 agonist inactive | bGal counter inactive
C/C(=N\NC(=O)c1cccc(Br)c1)c1ccccn1	APJ antagonist 67, EBI2 antag 67, CCR6 antagonist 65 | APJ antag confirm 59 | EBI2 antag conf 82 | EBI2 agonist inactive | bGal counter inactive
COc1ccc(CN2C(=O)C(Cc3ccccc3)Nc3ncnc(N4CCN(c5ccccc5)CC4)c32)cc1 (configuration not stated)	APJ antagonist 53, CXCR6 inh 70, EBI2 antag 44, CCR6 antagonist 80 | APJ antag confirm 110 | CXCR6 confirm 68 | EBI2 antag conf inactive | EBI2 agonist inactive | bGal counter 32
